Measured values taken from ChEMBL document CHEMBL1154191, “Evaluation of spirocyclic 3-(3-fluoropropyl)-2-benzofurans as sigma1 receptor ligands for neuroimaging with positron emission tomography” (J Med Chem, 2009).

How the values were obtained:
Stomach [1] = test: Biodistribution in CD1 mouse stomach assessed per gram of wet tissue at 400 to 600 kBq, iv after 60 mins post-injection by gamma counting; format: ADME, organism-based; settings: in vivo, 1 h
Summary of the method: (§1)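 Female CD-1 mice (~8-12 weeks, 20-28 g), habituated ≥48 h and fasted 24 h with water available. The [18F] tracer (>150 GBq/μmol at end of synthesis) was given in 200 μL saline into the tail vein of conscious animals. At each time point, n=4-5, mice were anaesthetised, blood and urine sampled, then killed by cervical dislocation. Organs were weighed and γ-counted, and values calculated as % ID/g wet tissue.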

Kidney [2] = test: Biodistribution in CD1 mouse kidney assessed per gram of wet tissue at 400 to 600 kBq, iv after 60 mins post-injection by gamma counting; format: ADME, organism-based; settings: in vivo, 1 h
Summary of the method: (§2)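 Female CD-1 mice (~8-12 weeks, 20-28 g) were fasted 24 h with free water. Conscious mice got 400-600 kBq [¹⁸F] tracer in saline by tail vein. At 5, 30, 60 or 120 min (n=4-5 per time) they were anesthetized, blood and urine sampled, then killed by cervical dislocation. Organs were weighed and γ-counted, giving % ID/g wet tissue.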

Spleen = test: Biodistribution in CD1 mouse spleen assessed per gram of wet tissue at 400 to 600 kBq, iv after 60 mins post-injection by gamma counting; format: ADME, organism-based; settings: in vivo, 1 h; summary of the method: as §1
[3] = Biodistribution in CD1 mouse adrenal gland assessed per gram of wet tissue at 400 to 600 kBq, iv after 60 mins post-injection by gamma counting; format: ADME, organism-based; settings: in vivo, 1 h; summary of the method: as §2
Femur [4] = test: Biodistribution in CD1 mouse femur assessed per gram of wet tissue at 400 to 600 kBq, iv after 60 mins post-injection by gamma counting; format: ADME, organism-based; settings: in vivo, 1 h; summary of the method: as §2
Cerebellum [5] = test: Biodistribution in CD1 mouse cerebellum assessed per gram of wet tissue at 400 to 600 kBq, iv after 120 mins post-injection by gamma counting; format: ADME, organism-based; settings: in vivo, 2 h; summary of the method: as §2
Stomach [6] = test: Biodistribution in CD1 mouse stomach assessed per gram of wet tissue at 400 to 600 kBq, iv after 120 mins post-injection by gamma counting; format: ADME, organism-based; settings: in vivo, 2 h; summary of the method: as §1
Liver [7] = test: Biodistribution in CD1 mouse liver assessed per gram of wet tissue at 400 to 600 kBq, iv after 120 mins post-injection by gamma counting; format: ADME, organism-based; settings: in vivo, 2 h; summary of the method: as §2
Kidney [8] = test: Biodistribution in CD1 mouse kidney assessed per gram of wet tissue at 400 to 600 kBq, iv after 120 mins post-injection by gamma counting; format: ADME, organism-based; settings: in vivo, 2 h; summary of the method: as §2
[9] = Biodistribution in CD1 mouse adrenal gland assessed per gram of wet tissue at 400 to 600 kBq, iv after 120 mins post-injection by gamma counting; format: ADME, organism-based; settings: in vivo, 2 h; summary of the method: as §2
[10] = Biodistribution in CD1 mouse gonad assessed per gram of wet tissue at 400 to 600 kBq, iv after 120 mins post-injection by gamma counting; format: ADME, organism-based; settings: in vivo, 2 h; summary of the method: as §2
Femur [11] = test: Biodistribution in CD1 mouse femur assessed per gram of wet tissue at 400 to 600 kBq, iv after 120 mins post-injection by gamma counting; format: ADME, organism-based; settings: in vivo, 2 h; summary of the method: as §2
Blood = test: Biodistribution in CD1 mouse blood assessed per gram of wet tissue at 400 to 600 kBq, iv after 60 mins post-injection by gamma counting in presence of 1 mg/kg, ip sigma 1/sigma 2 receptor antagonist haloperidol treated before compound addition; format: organism-based; set-up: dose 1 mg/kg, route intravenous; settings: in vivo, 1 h
Summary of the method: (§3)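 Blocking arm in fasted female CD-1 mice (n=5). […] Animals were killed at 60 min post-injection, and organs were weighed and γ-counted as % ID/g wet tissue. Percent change was taken against the 60 min control group, with two-tailed unpaired Student's t test.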

Heart = test: Biodistribution in CD1 mouse heart assessed per gram of wet tissue at 400 to 600 kBq, iv after 60 mins post-injection by gamma counting in presence of 1 mg/kg, ip sigma 1/sigma 2 receptor antagonist haloperidol treated before compound addition; format: organism-based; set-up: dose 1 mg/kg, route intravenous; settings: in vivo, 1 h; summary of the method: as §3
Intestine = test: Biodistribution in CD1 mouse intestine assessed per gram of wet tissue at 400 to 600 kBq, iv after 60 mins post-injection by gamma counting in presence of 1 mg/kg, ip sigma 1/sigma 2 receptor antagonist haloperidol treated before compound addition; format: organism-based; set-up: dose 1 mg/kg, route intravenous; settings: in vivo, 1 h; summary of the method: as §3
Liver [12] = test: Biodistribution in CD1 mouse liver assessed increase in drug uptake at 400 to 600 kBq, iv after 60 mins post-injection by gamma counting in presence of 1 mg/kg, ip sigma 1/sigma 2 receptor antagonist haloperidol treated before compound addition; format: organism-based; set-up: dose 1 mg/kg, route intravenous; settings: in vivo, 1 h; summary of the method: as §3
[13] = Biodistribution in CD1 mouse gonad assessed per gram of wet tissue at 400 to 600 kBq, iv after 60 mins post-injection by gamma counting in presence of 1 mg/kg, ip sigma 1/sigma 2 receptor antagonist haloperidol treated before compound addition; format: organism-based; set-up: dose 1 mg/kg, route intravenous; settings: in vivo, 1 h; summary of the method: as §3
Femur [14] = test: Biodistribution in CD1 mouse femur assessed per gram of wet tissue per gram of wet tissue at 400 to 600 kBq, iv after 60 mins post-injection by gamma counting in presence of 1 mg/kg, ip sigma 1/sigma 2 receptor antagonist haloperidol treated before compound addition; format: organism-based; set-up: dose 1 mg/kg, route intravenous; settings: in vivo, 1 h; summary of the method: as §3
[15] = Ratio of drug level in cerebellum to plasma in CD1 mouse at 400 to 600 kBq, iv after 30 mins post-injection; format: ADME, organism-based
Summary of the method: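 Female CD-1 mice (~8-12 weeks, 20-28 g), fasted 24 h with free water; 400-600 kBq tracer in 200 μL saline by tail vein into conscious animals. Killed at set times pi (n=4-5 per time); blood and organs weighed, γ-counted, expressed as % ID/g wet tissue; ratio from cerebellum and plasma uptake.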

Cerebellum [16] = test: Biodistribution in CD1 mouse cerebellum assessed per gram of wet tissue at 400 to 600 kBq, iv after 5 mins post-injection by gamma counting; format: ADME, organism-based; settings: in vivo; summary of the method: as §2
Stomach [17] = test: Biodistribution in CD1 mouse stomach assessed per gram of wet tissue at 400 to 600 kBq, iv after 5 mins post-injection by gamma counting; format: ADME, organism-based; settings: in vivo; summary of the method: as §1
Muscle tissue = test: Biodistribution in CD1 mouse muscle assessed per gram of wet tissue at 400 to 600 kBq, iv after 5 mins post-injection by gamma counting; format: ADME, organism-based; settings: in vivo; summary of the method: as §1
Brain = test: Biodistribution in CD1 mouse brain assessed per gram of wet tissue at 400 to 600 kBq, iv after 30 mins post-injection by gamma counting; format: ADME, organism-based; settings: in vivo, 0.5 h; summary of the method: as §2
Stomach [18] = test: Biodistribution in CD1 mouse stomach assessed per gram of wet tissue at 400 to 600 kBq, iv after 30 mins post-injection by gamma counting; format: ADME, organism-based; settings: in vivo, 0.5 h; summary of the method: as §1
Liver [19] = test: Biodistribution in CD1 mouse liver assessed per gram of wet tissue at 400 to 600 kBq, iv after 30 mins post-injection by gamma counting; format: ADME, organism-based; settings: in vivo, 0.5 h; summary of the method: as §1
[20] = Biodistribution in CD1 mouse thymus assessed per gram of wet tissue at 400 to 600 kBq, iv after 30 mins post-injection by gamma counting; format: ADME, organism-based; settings: in vivo, 0.5 h; summary of the method: as §1
Pancreas = test: Biodistribution in CD1 mouse pancreas assessed per gram of wet tissue at 400 to 600 kBq, iv after 30 mins post-injection by gamma counting; format: ADME, organism-based; settings: in vivo, 0.5 h; summary of the method: as §1
[21] = Biodistribution in CD1 mouse adrenal gland assessed per gram of wet tissue at 400 to 600 kBq, iv after 30 mins post-injection by gamma counting; format: ADME, organism-based; settings: in vivo, 0.5 h; summary of the method: as §2
Femur [22] = test: Biodistribution in CD1 mouse femur assessed per gram of wet tissue at 400 to 600 kBq, iv after 30 mins post-injection by gamma counting; format: ADME, organism-based; settings: in vivo, 0.5 h; summary of the method: as §2
[23] = Metabolic stability in CD1 mouse urine assessed as formation of hydrophilic and lipophilioc radiometabolite at 200 to 300 MBq, iv after 45 mins post-injection by radio-HPLC and radio-TLC; format: ADME, organism-based; settings: in vivo, 0.75 h

Structure (SMILES): [18F]CCCC1OC2(CCN(Cc3ccccc3)CC2)c2ccccc21 (stereo not given)
- Drug uptake (Stomach [1]): 3.17 %ID
- Drug uptake (Kidney [2]): 5.14 %ID
- Drug uptake (Spleen): 5.56 %ID
- Drug uptake [3]: 7.78 %ID
- Drug uptake (Femur [4]): 3.48 %ID
- Drug uptake (Cerebellum [5]): 2.41 %ID
- Drug uptake (Stomach [6]): 3.12 %ID
- Drug uptake (Liver [7]): 2.93 %ID
- Drug uptake (Kidney [8]): 3.68 %ID
- Drug uptake [9]: 5.86 %ID
- Drug uptake [10]: 4.16 %ID
- Drug uptake (Femur [11]): 6.64 %ID
- Drug uptake (Blood): 0.56 %ID
- Drug uptake (Heart): 1.09 %ID
- Drug uptake (Intestine): 6.6 %ID
- Drug uptake (Liver [12]): 3.89 %ID
- Drug uptake [13]: 4.92 %ID
- Drug uptake (Femur [14]): 4.27 %ID
- Kp at 0.5 h [15]: 3.86
- Drug uptake (Cerebellum [16]): 4.62 %ID
- Drug uptake (Stomach [17]): 3.39 %ID
- Drug uptake (Muscle tissue): 2.18 %ID
- Drug uptake (Brain): 3.18 %ID
- Drug uptake (Stomach [18]): 5.13 %ID
- Drug uptake (Liver [19]): 4.28 %ID
- Drug uptake [20]: 3.26 %ID
- Drug uptake (Pancreas): 12.8 %ID
- Drug uptake [21]: 7.63 %ID
- Drug uptake (Femur [22]): 3.79 %ID
- Activity [23]: 98%
